Results as given in ChEMBL document CHEMBL1143437, “2-Aryloxymethylmorpholine histamine H(3) antagonists” (Bioorg Med Chem Lett, 2008).

What was measured:
Histamine H3 receptor [1] = molecular target: T1, Histamine H3 receptor (Homo sapiens, UniProt Q9Y5N1); experiment: Displacement of [125I]iodoproxyfan from human recombinant histamine H3 receptor expressed in human SK-N-MC cells; assay type: cell-based
Procedure, shortened: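 Cells stably expressing human H3 were grown to confluence, washed in PBS, pelleted and stored at −80 °C. Pellets were homogenized in 50 mM Tris–HCl, 5 mM EDTA, pH 7.5, spun at 1000g for 5 min, then at 25,000g for 25 min.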

Histamine H3 receptor [2] = molecular target: T2, Histamine H3 receptor (Rattus norvegicus, UniProt Q9QYN8); experiment: Antagonist activity rat recombinant histamine H3 receptor expressed in human SK-N-MC cells; assay type: functional, cell-based; conditions: read-out: pA2 (converted)
T2 sequence (Q9QYN8 whole entry): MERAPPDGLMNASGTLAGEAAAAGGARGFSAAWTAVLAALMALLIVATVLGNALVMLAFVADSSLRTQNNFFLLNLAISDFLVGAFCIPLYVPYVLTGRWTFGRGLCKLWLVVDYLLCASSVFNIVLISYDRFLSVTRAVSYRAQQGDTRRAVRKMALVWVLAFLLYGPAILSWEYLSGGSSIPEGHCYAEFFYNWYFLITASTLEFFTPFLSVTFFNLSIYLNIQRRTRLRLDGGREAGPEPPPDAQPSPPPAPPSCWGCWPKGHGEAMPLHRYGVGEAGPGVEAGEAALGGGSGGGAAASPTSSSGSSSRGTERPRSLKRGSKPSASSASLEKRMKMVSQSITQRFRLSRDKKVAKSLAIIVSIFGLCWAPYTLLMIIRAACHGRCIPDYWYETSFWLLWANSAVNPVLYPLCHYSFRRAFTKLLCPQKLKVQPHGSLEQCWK

Histamine H3 receptor [3] = molecular target: T2, Histamine H3 receptor; experiment: Displacement of [125I]iodoproxyfan from rat recombinant histamine H3 receptor expressed in human SK-N-MC cells; assay type: cell-based
Histamine H3 receptor [4] = molecular target: T1, Histamine H3 receptor; experiment: Antagonist activity at human recombinant histamine H3 receptor expressed in human SK-N-MC cells; assay type: functional, cell-based; conditions: read-out: pA2 (converted)
Rattus norvegicus = experiment: Ex vivo histamine H3 receptor occupancy in rat striatum at 0.3 mg/kg, po; assay type: functional
Procedure, shortened: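 Rats were dosed orally, and striatal H3 receptor occupancy was measured ex vivo 60 min after dosing. Plasma and brain drug levels were taken at the same time. Values are mean ± SEM, n = 3.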

T1 sequence (Q9Y5N1 whole entry): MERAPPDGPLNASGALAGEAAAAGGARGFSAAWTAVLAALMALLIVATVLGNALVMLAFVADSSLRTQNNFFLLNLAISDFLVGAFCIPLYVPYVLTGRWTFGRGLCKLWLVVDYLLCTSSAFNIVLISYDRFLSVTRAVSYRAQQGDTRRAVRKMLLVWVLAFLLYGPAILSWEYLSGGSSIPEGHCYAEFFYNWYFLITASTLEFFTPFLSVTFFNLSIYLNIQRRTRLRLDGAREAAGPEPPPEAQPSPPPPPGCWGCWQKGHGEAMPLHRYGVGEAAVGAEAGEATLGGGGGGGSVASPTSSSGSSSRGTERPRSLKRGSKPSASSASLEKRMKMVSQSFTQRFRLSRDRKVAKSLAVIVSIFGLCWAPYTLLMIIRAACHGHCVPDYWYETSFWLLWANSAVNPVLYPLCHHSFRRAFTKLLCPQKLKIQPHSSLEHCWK

Row | SMILES | Ki (Histamine H3 receptor [1]) | Kb (Histamine H3 receptor [2]) | Ki (Histamine H3 receptor [3]) | Kb (Histamine H3 receptor [4]) | Activity (Rattus norvegicus)
1 | CCOc1ccccc1OCC1CN(C2CC2)CCO1 (stereo not given) | > 10000 nM |  |  |  | 
2 | c1cc(OCC2CN(C3CCCC3)CCO2)ccc1CN1CCOCC1 (stereo not given) | 3.6 nM | 4.79 nM | 20 nM | 0.955 nM | 
3 | CCOc1ccccc1OCC1CN(C(C)C)CCO1 (stereo not given) | 9000 nM |  |  |  | 
4 | c1cc(CN2CCOCC2)cc(OCC2CN(C3CCC3)CCO2)c1 (stereo not given) | 37 nM | 79.4 nM | 277 nM | 14.1 nM | 
5 | c1cc(OCC2CN(C3CCCC3)CCO2)ccc1CN1CCCC1 (stereo not given) | 2.2 nM | 1.58 nM | 9.8 nM | 0.331 nM | 
6 | CCOc1ccccc1OCC1CN(C2CCC2)CCO1 (stereo not given) | 7100 nM |  |  |  | 
7 | CCOc1ccccc1OCC1CN(C2CCCC2)CCO1 (stereo not given) | 5300 nM |  |  |  | 
8 | c1cc(OCC2CN(C3CCCC3)CCO2)ccc1CN1CCCCC1 (stereo not given) | 2.5 nM | 1.55 nM | 10 nM | 0.148 nM | 
9 | c1cc(OC[C@@H]2CN(C3CCCC3)CCO2)ccc1CN1CCOCC1 | 1.9 nM | 2.14 nM | 9.7 nM | 0.38 nM | 80%
10 | c1cc(CN2CCOCC2)cc(OCC2CN(C3CC3)CCO2)c1 (stereo not given) | 566 nM |  |  |  | 
11 | c1ccc(OCC2CNCCO2)cc1 (stereo not given) | > 10000 nM |  |  |  | 
12 | CC(C)N1CCOC(COc2ccccc2)C1 (stereo not given) | 4800 nM |  |  |  | 

The next lines start with results.

Row | Ki (Histamine H3 receptor [1]) | Kb (Histamine H3 receptor [2]) | Ki (Histamine H3 receptor [3]) | Kb (Histamine H3 receptor [4]) | SMILES | Activity (Rattus norvegicus)
13 | 2100 nM |  |  |  | CN1CCOC(COc2ccc(CN3CCOCC3)cc2)C1 (stereo not given) | 
14 | 106 nM |  |  |  | c1cc(OCC2CN(C3CC3)CCO2)ccc1CN1CCOCC1 (stereo not given) | 
15 | 18 nM | 19.1 nM | 75 nM | 3.09 nM | c1cc(OCC2CN(C3CCC3)CCO2)ccc1CN1CCOCC1 (stereo not given) | 
16 | 165 nM |  |  |  | CCN1CCOC(COc2ccc(CN3CCOCC3)cc2)C1 (stereo not given) | 
17 | 49 nM |  | 92 nM |  | CC(C)N1CCOC(COc2ccc(CN3CCOCC3)cc2)C1 (stereo not given) | 
18 | 31 nM | 43.7 nM | 121 nM | 7.94 nM | c1cc(OC[C@H]2CN(C3CCCC3)CCO2)ccc1CN1CCOCC1 | 
19 | 102 nM | 251 nM | 562 nM | 44.7 nM | CC(C)N1CCOC(COc2cccc(CN3CCOCC3)c2)C1 (stereo not given) | 
